# pIC50: −log10 of the molar value.
# Assays:
# [1] = Inhibition of EGFR E746 to A750 deletion mutant phosphorylation in human patient derived HCC827 cells incubated for 3 hrs by ELISA method; assay type: cell-based; settings: HCC827, 3 h
# How it was run: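 HCC827 cells plated at 7500/well in 5% FBS/RPMI and left overnight at 37 °C. Then 3 h with a 12-point compound dilution series, no EGF stimulation. Lysed in Triton/protease/phosphatase-inhibitor buffer. Phospho-EGFR (Y1173) read by sandwich ELISA: anti-EGFR capture, anti-phospho-EGFR, anti-rabbit-HRP, chemiluminescence. IC50 from at least duplicates.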
# [2] = biological target: T1, Epidermal growth factor receptor (Homo sapiens, UniProt P00533, L858R/T790M); experiment: Inhibition of N-terminal 6x-HIS-tagged human recombinant EGFR (696 to 1022 residues) L858R/T790M mutant expressed in Sf9 cells pre-incubated for 90 mins followed by 1 mM ATP addition by HTRF assay
# How it was run: (§1)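 HTRF kinase assay on the EGFR L858R-T790M kinase domain at 1 mM ATP. Compound with either no preincubation or a 90 min enzyme/compound preincubation.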
# [3] = biological target: T1, Epidermal growth factor receptor; experiment: Inhibition of N-terminal 6x-HIS-tagged human recombinant EGFR (696 to 1022 residues) L858R/T790M mutant expressed in Sf9 cells pre-incubated for 0 mins followed by 1 mM ATP addition by HTRF assay; how it was run: as §1
# [4] = biological target: T2, Epidermal growth factor receptor (Homo sapiens, UniProt P00533); experiment: Inhibition of wild type EGFR phosphorylation in human HaCaT cells incubated for 3 hrs by ELISA method; assay type: cell-based
# [5] = biological target: T1, Epidermal growth factor receptor; experiment: Inhibition of EGFR L858R/T790M mutant phosphorylation in human patient derived H1975 cells incubated for 3 hrs by ELISA method; assay type: cell-based
# [6] = biological target: T1, Epidermal growth factor receptor; experiment: Inhibition of N-terminal 6x-HIS-tagged human recombinant EGFR (696 to 1022 residues) L858R/T790M mutant expressed in Sf9 cells pre-incubated for 90 mins followed by 10 uM ATP addition by HTRF assay
# [7] = biological target: T2, Epidermal growth factor receptor; experiment: Inhibition of N-terminal 6x-HIS-tagged wild type human recombinant EGFR (696 to 1022 residues) expressed in Sf9 cells pre-incubated for 90 mins followed by 10 uM ATP addition by HTRF assay
# [8] = biological target: T3, Epidermal growth factor receptor (Homo sapiens, UniProt P00533, L858R); experiment: Inhibition of N-terminal 6x-HIS-tagged human recombinant EGFR (696 to 1022 residues) L858R mutant expressed in Sf9 cells pre-incubated for 90 mins followed by 10 uM ATP addition by HTRF assay
# [9] = biological target: T3, Epidermal growth factor receptor; experiment: Inhibition of EGFR L858R mutant phosphorylation in human patient derived H3255 cells incubated for 3 hrs by ELISA method; assay type: cell-based
# [10] = biological target: Cytochrome P450 2C9 (Homo sapiens, UniProt P11712); experiment: Inhibition of CYP2C9 (unknown origin); assay type: ADME
# [11] = Intrinsic clearance in human liver microsomes; assay type: ADME; settings: read-out: CLH
# [12] = AUC in balb/c mouse at 20 mg/kg, po by liquid chromatography-tandem mass spectrometry; assay type: ADME, organism-based; settings: in vivo
# How it was run: (§2)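 Rodent PK in male balb/c mice and male Wistar rats; plasma drug levels by LC-MS/MS. Mouse oral dosing at 20 mg/kg, with compounds given as a 0.5% methylcellulose/0.5% Tween 80 suspension or as solutions (PEG300/D5W, or ethanol/PEG300 with Solutol or D5W), depending on compound.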
# [13] = Oral bioavailability in balb/c mouse at 20 mg/kg by liquid chromatography-tandem mass spectrometry; assay type: ADME, organism-based; settings: in vivo; how it was run: as §2
# [14] = Intrinsic clearance in mouse liver microsomes; assay type: ADME; settings: read-out: CLH
# [15] = Clearance in balb/c mouse at 5 mg/kg, iv by liquid chromatography-tandem mass spectrometry; assay type: ADME, organism-based; settings: in vivo; how it was run: as §2
# [16] = Glutathione reactivity assessed as GSH adduct formation incubated for 1 hr using 10 mM glutathione
# How it was run: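 Compound incubated 1 h with 10 mM glutathione; GSH adduct formation measured.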
# [17] = biological target: Cytochrome P450 3A4 (Homo sapiens, UniProt P08684); experiment: Inhibition of CYP3A4 (unknown origin); assay type: ADME
# [18] = biological target: Cytochrome P450 2D6 (Homo sapiens, UniProt P10635); experiment: Inhibition of CYP2D6 (unknown origin); assay type: ADME
# [19] = Aqueous solubility of the compound at pH 6.8; assay type: physicochemical
# [20] = biological target: T2, Epidermal growth factor receptor; experiment: Inhibition of wild type human EGFR phosphorylation expressed in mouse NIH/3T3 cells incubated for 3 hrs by ELISA method; assay type: cell-based
# How it was run: (§3)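 Engineered NIH-3T3 cells expressing L858R-T790M, L858R or WT EGFR. 3 h compound treatment, then cellular phospho-EGFR target modulation read-out. IC50 averaged from at least duplicates.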
# [21] = biological target: T1, Epidermal growth factor receptor; experiment: Inhibition of EGFR L858R/T790M mutant (unknown origin) phosphorylation expressed in mouse NIH/3T3 cells incubated for 3 hrs by ELISA method; assay type: cell-based; how it was run: as §3
# [22] = biological target: T3, Epidermal growth factor receptor; experiment: Inhibition of EGFR L858R mutant (unknown origin) phosphorylation expressed in mouse NIH/3T3 cells incubated for 3 hrs by ELISA method; assay type: cell-based; how it was run: as §3
# T3 sequence (P00533 25-1210 L858R limits assumed): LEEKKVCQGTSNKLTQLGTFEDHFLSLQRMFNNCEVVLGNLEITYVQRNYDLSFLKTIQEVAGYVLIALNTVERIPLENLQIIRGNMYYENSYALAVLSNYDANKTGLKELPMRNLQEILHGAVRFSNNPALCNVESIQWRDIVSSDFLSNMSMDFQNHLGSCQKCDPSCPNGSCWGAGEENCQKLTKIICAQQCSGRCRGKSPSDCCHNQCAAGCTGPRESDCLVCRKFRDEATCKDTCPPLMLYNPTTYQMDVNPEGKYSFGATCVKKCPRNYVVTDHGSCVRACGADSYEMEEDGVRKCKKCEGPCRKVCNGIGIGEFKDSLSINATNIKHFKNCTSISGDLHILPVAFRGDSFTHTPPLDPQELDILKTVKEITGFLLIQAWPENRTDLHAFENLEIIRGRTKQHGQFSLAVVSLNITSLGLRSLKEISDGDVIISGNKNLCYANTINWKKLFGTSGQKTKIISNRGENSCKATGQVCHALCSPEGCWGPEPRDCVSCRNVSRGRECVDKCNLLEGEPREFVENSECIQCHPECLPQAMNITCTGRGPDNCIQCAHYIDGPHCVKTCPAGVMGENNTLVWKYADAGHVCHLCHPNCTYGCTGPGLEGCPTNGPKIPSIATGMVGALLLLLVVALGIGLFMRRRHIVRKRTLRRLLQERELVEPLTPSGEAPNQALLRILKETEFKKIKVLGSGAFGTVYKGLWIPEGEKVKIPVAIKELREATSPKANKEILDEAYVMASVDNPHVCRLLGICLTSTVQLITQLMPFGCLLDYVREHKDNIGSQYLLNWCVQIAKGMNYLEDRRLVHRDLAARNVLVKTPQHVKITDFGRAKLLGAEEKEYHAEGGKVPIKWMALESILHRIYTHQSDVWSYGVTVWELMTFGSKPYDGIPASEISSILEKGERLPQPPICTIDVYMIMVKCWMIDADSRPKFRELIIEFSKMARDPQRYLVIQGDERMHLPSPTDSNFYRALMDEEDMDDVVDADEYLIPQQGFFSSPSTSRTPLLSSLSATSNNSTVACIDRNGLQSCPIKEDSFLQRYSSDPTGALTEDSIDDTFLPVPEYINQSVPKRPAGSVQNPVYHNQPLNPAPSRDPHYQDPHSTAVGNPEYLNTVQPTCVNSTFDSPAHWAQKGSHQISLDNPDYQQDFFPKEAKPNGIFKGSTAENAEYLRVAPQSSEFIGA
# T1 sequence (P00533 25-1210 T790M/L858R limits assumed): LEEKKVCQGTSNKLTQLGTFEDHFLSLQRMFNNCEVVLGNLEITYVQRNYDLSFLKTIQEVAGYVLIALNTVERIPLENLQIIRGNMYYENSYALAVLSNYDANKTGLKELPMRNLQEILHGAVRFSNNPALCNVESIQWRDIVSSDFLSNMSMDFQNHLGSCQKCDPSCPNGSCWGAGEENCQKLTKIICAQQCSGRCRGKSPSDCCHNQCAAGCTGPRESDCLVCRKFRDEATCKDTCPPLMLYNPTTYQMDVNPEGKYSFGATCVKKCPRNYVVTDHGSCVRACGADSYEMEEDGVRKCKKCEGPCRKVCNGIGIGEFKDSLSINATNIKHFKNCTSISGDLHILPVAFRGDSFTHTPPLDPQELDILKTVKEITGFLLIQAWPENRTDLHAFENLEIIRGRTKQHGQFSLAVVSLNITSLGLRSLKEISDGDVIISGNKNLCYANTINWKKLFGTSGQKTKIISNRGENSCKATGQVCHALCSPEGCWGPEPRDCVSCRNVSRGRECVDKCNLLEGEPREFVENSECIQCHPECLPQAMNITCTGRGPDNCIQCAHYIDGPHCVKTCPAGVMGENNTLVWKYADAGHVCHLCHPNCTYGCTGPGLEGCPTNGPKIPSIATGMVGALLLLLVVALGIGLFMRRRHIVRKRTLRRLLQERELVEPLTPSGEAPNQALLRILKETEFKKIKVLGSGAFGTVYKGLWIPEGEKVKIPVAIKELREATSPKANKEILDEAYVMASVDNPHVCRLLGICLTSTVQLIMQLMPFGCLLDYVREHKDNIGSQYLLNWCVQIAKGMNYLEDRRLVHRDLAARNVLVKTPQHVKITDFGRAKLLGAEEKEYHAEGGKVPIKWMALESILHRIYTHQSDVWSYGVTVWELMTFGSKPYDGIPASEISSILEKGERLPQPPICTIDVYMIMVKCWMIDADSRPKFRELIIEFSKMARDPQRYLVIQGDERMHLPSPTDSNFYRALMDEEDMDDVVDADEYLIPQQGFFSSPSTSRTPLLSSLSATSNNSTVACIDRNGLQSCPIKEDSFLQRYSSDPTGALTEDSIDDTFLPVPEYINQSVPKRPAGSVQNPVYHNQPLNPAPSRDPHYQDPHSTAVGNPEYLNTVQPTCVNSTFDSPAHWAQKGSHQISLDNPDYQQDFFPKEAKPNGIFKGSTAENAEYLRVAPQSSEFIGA
# T2 sequence (P00533 whole entry): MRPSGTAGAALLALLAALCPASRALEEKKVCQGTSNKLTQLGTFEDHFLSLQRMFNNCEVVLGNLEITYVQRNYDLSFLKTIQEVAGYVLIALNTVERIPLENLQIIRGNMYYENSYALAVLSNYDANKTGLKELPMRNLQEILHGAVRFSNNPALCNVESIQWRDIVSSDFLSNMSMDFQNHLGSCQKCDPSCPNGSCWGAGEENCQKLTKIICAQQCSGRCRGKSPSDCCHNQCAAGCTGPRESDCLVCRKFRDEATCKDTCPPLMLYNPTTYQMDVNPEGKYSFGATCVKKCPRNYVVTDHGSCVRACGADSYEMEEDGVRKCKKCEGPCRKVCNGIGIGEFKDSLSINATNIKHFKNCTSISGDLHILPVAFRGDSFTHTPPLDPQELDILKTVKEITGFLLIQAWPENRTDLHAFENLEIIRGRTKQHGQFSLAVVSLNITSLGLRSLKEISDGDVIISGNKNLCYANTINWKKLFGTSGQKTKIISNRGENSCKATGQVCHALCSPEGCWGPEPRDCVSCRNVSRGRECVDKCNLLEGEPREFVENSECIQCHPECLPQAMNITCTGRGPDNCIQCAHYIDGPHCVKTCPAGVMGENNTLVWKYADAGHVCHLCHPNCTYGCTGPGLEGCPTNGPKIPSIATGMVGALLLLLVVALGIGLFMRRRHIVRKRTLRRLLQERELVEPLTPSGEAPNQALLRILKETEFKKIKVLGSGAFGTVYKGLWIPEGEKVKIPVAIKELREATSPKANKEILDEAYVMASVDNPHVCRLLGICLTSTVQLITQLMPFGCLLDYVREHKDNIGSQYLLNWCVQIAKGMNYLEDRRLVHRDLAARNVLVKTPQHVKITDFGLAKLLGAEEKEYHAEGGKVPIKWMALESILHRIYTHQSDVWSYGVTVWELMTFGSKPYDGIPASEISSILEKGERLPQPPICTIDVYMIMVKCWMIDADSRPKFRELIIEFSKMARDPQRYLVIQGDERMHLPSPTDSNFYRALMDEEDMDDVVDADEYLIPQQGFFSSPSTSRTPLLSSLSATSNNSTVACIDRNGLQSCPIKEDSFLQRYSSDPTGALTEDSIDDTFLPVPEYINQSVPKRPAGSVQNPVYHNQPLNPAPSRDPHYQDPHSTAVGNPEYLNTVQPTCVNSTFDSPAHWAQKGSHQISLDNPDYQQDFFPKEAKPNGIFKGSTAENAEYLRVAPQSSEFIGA
# Cytochrome P450 3A4, sequence (P08684 whole entry): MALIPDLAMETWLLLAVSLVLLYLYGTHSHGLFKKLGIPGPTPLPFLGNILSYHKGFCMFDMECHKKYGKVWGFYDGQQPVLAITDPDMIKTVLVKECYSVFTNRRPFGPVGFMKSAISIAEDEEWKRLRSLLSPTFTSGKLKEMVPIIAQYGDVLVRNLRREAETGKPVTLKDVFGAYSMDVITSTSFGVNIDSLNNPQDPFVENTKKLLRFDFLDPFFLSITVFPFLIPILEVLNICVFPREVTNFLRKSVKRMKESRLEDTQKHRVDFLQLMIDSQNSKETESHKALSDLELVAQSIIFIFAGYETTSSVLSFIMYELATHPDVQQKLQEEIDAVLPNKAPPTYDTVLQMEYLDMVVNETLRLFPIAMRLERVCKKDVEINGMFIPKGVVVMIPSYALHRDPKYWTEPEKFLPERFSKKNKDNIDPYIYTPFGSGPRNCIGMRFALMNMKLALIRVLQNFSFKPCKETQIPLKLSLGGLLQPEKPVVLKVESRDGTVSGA
# Cytochrome P450 2C9, sequence (P11712 whole entry): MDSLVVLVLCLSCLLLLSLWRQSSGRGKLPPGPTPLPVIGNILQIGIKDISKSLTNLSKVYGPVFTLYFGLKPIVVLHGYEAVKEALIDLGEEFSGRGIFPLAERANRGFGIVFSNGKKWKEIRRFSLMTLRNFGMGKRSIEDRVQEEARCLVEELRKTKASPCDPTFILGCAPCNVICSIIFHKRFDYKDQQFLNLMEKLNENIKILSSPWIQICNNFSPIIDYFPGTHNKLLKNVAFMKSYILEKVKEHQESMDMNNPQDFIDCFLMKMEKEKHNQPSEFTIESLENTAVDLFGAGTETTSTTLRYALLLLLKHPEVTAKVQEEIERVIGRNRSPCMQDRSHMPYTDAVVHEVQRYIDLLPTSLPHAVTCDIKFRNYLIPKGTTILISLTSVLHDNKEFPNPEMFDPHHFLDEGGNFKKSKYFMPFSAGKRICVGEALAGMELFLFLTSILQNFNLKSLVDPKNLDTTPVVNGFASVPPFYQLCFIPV
# Cytochrome P450 2D6, sequence (P10635 whole entry): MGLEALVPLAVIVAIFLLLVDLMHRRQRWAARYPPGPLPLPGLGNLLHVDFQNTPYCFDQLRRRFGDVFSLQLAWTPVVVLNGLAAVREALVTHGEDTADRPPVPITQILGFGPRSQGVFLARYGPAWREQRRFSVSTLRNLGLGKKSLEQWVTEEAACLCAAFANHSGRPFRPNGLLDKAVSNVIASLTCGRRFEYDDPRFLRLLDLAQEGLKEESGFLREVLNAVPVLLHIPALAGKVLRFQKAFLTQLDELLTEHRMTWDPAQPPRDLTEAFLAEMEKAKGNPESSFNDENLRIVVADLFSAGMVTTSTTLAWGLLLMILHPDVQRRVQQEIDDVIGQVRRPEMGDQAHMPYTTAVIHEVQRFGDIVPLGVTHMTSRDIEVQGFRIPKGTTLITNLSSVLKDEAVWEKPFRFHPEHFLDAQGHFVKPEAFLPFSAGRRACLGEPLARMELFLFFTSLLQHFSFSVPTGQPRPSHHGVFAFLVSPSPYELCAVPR
compound,measurement,setting,value
C=CC(=O)Nc1cccc(Nc2nc(Nc3ccc(N4CCN(C(C)=O)CC4)cc3OC)ncc2C(F)(F)F)c1 [ROCILETINIB],pIC50,[1],8.02
C=CC(=O)N(C)c1cccc(-n2c(NC(=O)c3cccc(C(F)(F)F)c3)nc3cc(C)ccc32)c1,pIC50,[2],8.00
same,pIC50,[3],4.65
same,pIC50,[1],6.57
same,pIC50,[4],< 5.00
same,pIC50,[5],6.74
CCOCc1ccc2c(c1)nc(NC(=O)c1cccc(C(F)(F)F)c1)n2[C@H]1CC[C@H](O)CC1,pIC50,[6],6.33
same,pIC50,[7],< 4.38
same,pIC50,[8],5.68
Cc1ccc2c(c1)nc(NC(=O)c1cccc(C(F)(F)F)c1)n2[C@H]1CC[C@H](O)CC1,pIC50,[6],6.85
same,pIC50,[7],< 4.93
same,pIC50,[8],< 5.07
C=CC(=O)Nc1ccc(-n2c(NC(=O)c3cccc(C(F)(F)F)c3)nc3cc(C)ccc32)cc1,pIC50,[2],< 4.30
same,pIC50,[3],< 4.30
C=CC(=O)Nc1cccc(-n2c(NC(=O)c3cccc(C(F)(F)F)c3)nc3cc(C)ccc32)c1,pIC50,[2],8.40
same,pIC50,[9],5.98
same,pIC50,[3],< 4.30
same,pIC50,[1],6.57
same,pIC50,[5],6.87
C=CC(=O)N1CCCC(n2c(NC(=O)c3cccc(C(F)(F)F)c3)nc3cc(C)ccc32)C1 (stereo unspecified),pIC50,[2],7.70
same,pIC50,[9],6.38
same,pIC50,[3],< 4.30
same,pIC50,[1],6.82
same,pIC50,[4],< 5.00
same,pIC50,[5],7.61
C=CC(=O)NC1CCC(n2c(NC(=O)c3cccc(C(F)(F)F)c3)nc3cc(C)ccc32)C1 (stereo unspecified),pIC50,[2],5.17
same,pIC50,[3],< 4.30
C=CC(=O)N[C@H]1CC[C@H](n2c(NC(=O)c3cccc(C(F)(F)F)c3)nc3cc(C)ccc32)CC1,pIC50,[2],< 4.30
same,pIC50,[3],< 4.30
C=CC(=O)N1CC(n2c(NC(=O)c3cccc(C(F)(F)F)c3)nc3cc(C)ccc32)C1,pIC50,[2],< 4.30
same,pIC50,[3],< 4.30
Cc1cccc2nc(NC(=O)c3cccc(C(F)(F)F)c3)n([C@@H]3CCCCN(C(=O)/C=C/CN(C)C)C3)c12,pIC50,[10],4.75
same,microsomal CLint,[11],49 µL/min/mg
same,AUC,[12],4.39 µM·h
same,pIC50,[9],7.34
same,bioavailability,[13],40%
same,microsomal CLint,[14],233 µL/min/mg
same,clearance,[15],57.2 mL/min/kg
same,pIC50,[1],7.90
same,Drug metabolism,[16],< 5%
same,pIC50,[4],6.45
same,pIC50,[17],4.65
same,pIC50,[18],4.78
same,solubility,[19],10.5 µM
same,pIC50,[5],8.66
Cc1cc(C(=O)Nc2nc3cccc(Cl)c3n2[C@@H]2CCCCN(C(=O)/C=C/CN(C)C)C2)ccn1,Drug metabolism,[16],< 5%
C=CC(=O)N1CCCC(n2c(NC(=O)c3cccc(C(F)(F)F)c3)nc3cc(C)ccc32)CC1 (stereo unspecified),pIC50,[2],< 4.30
same,pIC50,[3],< 4.30
C=CC(=O)N[C@@H]1CCC[C@@H](n2c(NC(=O)c3cccc(C(F)(F)F)c3)nc3cc(C)ccc32)C1 (racemic),pIC50,[2],7.22
same,pIC50,[20],< 5.00
same,pIC50,[3],< 4.30
same,pIC50,[21],6.39
same,pIC50,[22],< 5.43
Cc1cccc2c1nc(NC(=O)c1cccc(C(F)(F)F)c1)n2[C@H]1CC[C@H](O)CC1,pIC50,[6],5.86
same,pIC50,[7],< 4.30
same,pIC50,[8],4.93

# From ChEMBL document CHEMBL3860038, “Discovery of (R,E)-N-(7-Chloro-1-(1-[4-(dimethylamino)but-2-enoyl]azepan-3-yl)-1H-benzo[d]imidazol-2-yl)-2-methylisonicotinamide (EGF816), a Novel, Potent, and WT Sparing Covalent Inhibitor of Oncogenic (L858R, ex19del) and Resistant (T790M) EGFR Mutants for the Treatment of EGFR Mutant …” (J Med Chem, 2016)
